The values that follow come from publication PMC9385543 (International Journal for Parasitology: Drugs and Drug …, 2022).

Like-named read-outs stand apart in the source and are kept apart here.

What is called IC50 is the point on the concentration scale where inhibition reaches its midpoint. As usually defined, the CC50 is the concentration at which the toxic effect on the cells reaches its halfway point. A lower CC50 goes with greater toxicity to the cells.

In series [1] the test system is Theileria equi. The series is described as follows: Viability test. In kind it is cell-based. A digest of the protocol:
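After 96 h exposure in the growth assay, treated or untreated infected RBCs were moved into drug-free complete medium with fresh uninfected horse RBCs. Cultured a further 72 h at 37 °C under micro-aerophilic gas, with medium replaced every 24 h. Parasite recrudescence/viability was scored on Giemsa-stained blood smears.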

In a further series the test system is horse RBCs. The series is described as follows: In vitro haemolytic assay. In kind it is cell-based.
In series [2] the test system is Theileria equi. The series is described as follows: In vitro growth inhibitory assay of Theileria equi in MASP culture. In kind it is cell-based. The following applies: for in vitro growth inhibition versus control well: p < 0.05; for morphological changes observed in treated parasites: in vitro treatment, at 96 h, Giemsa-stained smears; for IC50: read-out: IC50 value for growth inhibition of T. equi. A digest of the protocol: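 T. equi-infected horse RBCs from MASP culture, diluted to 1% parasitaemia with uninfected ELISA-negative horse RBCs. Medium: M199 with 40% equine serum, antibiotics and 200 μM hypoxanthine. Test compounds at 1–200 μM or 125–1000 nM, triplicate wells, 96 h at 37 °C under 5% CO2/3% O2; drug medium renewed every 24 h. Percent parasitaemia followed over time; IC50 by curve fitting; two-way ANOVA with Bonferroni (p < 0.05).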

Series [3] can be described thus: In vitro cytotoxicity assay. In kind it is cell-based, horse. The following applies: horse, PHA-stimulated horse PBMCs.
For a further series, the system named is horse PBMCs. Put plainly: In vitro cytotoxicity assay. In kind it is cell-based.
Where [4] appears, read: 48 h, 72 h and 96 h, 250 nM–1000 nM.

For the compound `CCCCCCCCCCCC[N+](C)(C)C.[Br-]` [DDTAB, dodecyl trimethyl ammonium bromide], in the series on Theileria equi [1] (after 96 h treatment with 500 nM–1000 nM), the “parasite multiplication in the viability test” value (“parasite multiplication” for short) was “failed to multiply further”. The “haemolytic activity on horse RBCs” value with horse RBCs (highest concentration of 2000 μM) is on record as “more”. Also, the “in vitro growth inhibition versus control well” value with Theileria equi [2] (24 h, 750 and 1000 nM) is “significant difference”; in the series with Theileria equi [2] (setting [4]), “significant (p < 0.05) growth inhibition”. Also, the “morphological changes observed in treated parasites” value (“morphological changes observed” below) in the series with Theileria equi [2] is “devoid of internal structures, showing pycnotic and degenerative appearances”. Further, the half-inhibitory concentration (IC50) in the series with Theileria equi [2] (96 h of culture) turned out to be 0.47 µM.
With `C[N+](C)(C)CCCCCCCCCC[N+](C)(C)C` [DMB, Decamethonium bromide], the “parasite multiplication” value with Theileria equi [1] (after 96 h treatment with 50 μM–200 μM) was “failed to multiply further”. In series [3], this compound yielded a half-maximal cytotoxic concentration (CC50) at 24 h of 7200 µM. For the same compound, the “Specific selective index (SSI) with respect to host's PBMC” value with horse PBMCs (CC50 on horse PBMCs / IC50 on T. equi) is given as 514.50. Besides, in the series on horse PBMCs (highest concentration 1000 μM, 24 h), the “cytotoxicity to horse PBMCs” value was “less than 10%”. In the series with horse RBCs (10 μM–2000 μM, 90 min), the “haemolytic activity on horse RBCs” value is less than 3%. Further, the “Specific selective index (SSI) with respect to host's RBC” value with horse RBCs (CC50 on horse RBCs / IC50 on T. equi) worked out at 16035.38. The “in vitro growth inhibition versus control well” value in the series on Theileria equi [2] (24 h, 100 μM and 200 μM) is recorded as “significant difference”; in the series with Theileria equi [2] (48 h, 72 h and 96 h, 5 μM–200 μM), “significant (p < 0.05) growth inhibition”. The IC50 in the series with Theileria equi [2] (Theileria equi, 96 h) was found to be 14 µM. The “morphological changes observed” value with Theileria equi [2] is “devoid of internal structures, showing pycnotic and degenerative appearances”.
As for `CCCCCCCCCC[N+](C)(C)C.[Br-]` [DTAB, Decyl trimethyl ammonium bromide], the “parasite multiplication” value with Theileria equi [1] (after 96 h treatment with 750 nM and 1000 nM) was “failed to multiply further”. Further, the “haemolytic activity on horse RBCs” value with horse RBCs (10 μM–2000 μM, 90 min) is listed as less than 3%. Moreover, the “in vitro growth inhibition versus control well” value in the series with Theileria equi [2] (24 h, 500, 750 and 1000 nM) is on record as “significant difference”; in the series with Theileria equi [2] (setting [4]) it was “significant (p < 0.05) growth inhibition”. Further, the “morphological changes observed” value with Theileria equi [2] was “devoid of internal structures, showing pycnotic and degenerative appearances”. Also, the 50% inhibitory concentration (IC50) with Theileria equi [2] (96 h of culture) was determined as 0.558 µM.
